Measured values reported in paper PMC9535606 (Journal of Alzheimer's Disease Reports, 2022).

Legend:
[1] = test system: primary rat cortical neurons; assay: 3-NP-induced neurotoxicity, cell survival by counting Hoechst-stained nuclei; assay type: cell-based; conditions: for Cell Survival (%): 0.5 mM for 24 h prior to 2.5 mM 3-NP for 24 h, Hoechst, % of control; for viability of cultured cortical neurons exposed to 3-NP: then 2.5 mM 3-NP 24 h
Outline: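 E18 Sprague-Dawley rat cortical neurons (DIV 7–9) were pretreated with test compound for 24 h, then given 2.5 mM 3-NP for 24 h. Cells were fixed in 4% paraformaldehyde and stained with Hoechst 33342 (1:1000 in PBS, 5–15 min). Nuclei with normal morphology were counted. Survival (%) = mean surviving cells ÷ concurrent control × 100%.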

[2] = test system: primary rat cortical neurons; assay: 3-NP-induced cellular ROS, CellROX fluorescence; assay type: cell-based; conditions: for ROS level compared with 3-NP-vehicle-treated group: 0.5 mM for 24 h prior to 2.5 mM 3-NP, LiCl p < 0.001, SB p < 0.01, LiBen p < 0.0001
Outline: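 Primary cortical cultures came from E18 Sprague-Dawley rat cortex and were used at DIV 7–9 (neuron-enriched). Cultures were pretreated with test compound (0, 0.5, 1 or 3 mM) for 24 h, then exposed to 2.5 mM 3-NP for another 24 h. CellROX Green reagent was added, cells were washed with PBS, and ROS were quantified as fluorescence (Ex 485/Em 520 nm), with confocal imaging.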

WT mice = assay: Chronic administration safety observations in WT mice; assay type: in vivo, mouse
Outline: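 Wild-type littermates dosed i.p. once daily from 5 months of age for 8 months with test compound in 0.9% saline (n = 27) or saline vehicle (n = 23). Dose 256 mg/kg/day for 5 months, then 200 mg/kg/day. Barnes maze at 5, 7, 10 and 13 months, scored as probe-trial target-quadrant time over total exploring time. Body weight and survival followed to 16 months.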

APP/PS1 mice [3] = assay: Prepulse inhibition, sensorimotor gating; assay type: in vivo, mouse
Outline: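 In APP/PS1 mice and WT littermates, test compound in 0.9% saline was given i.p. once daily from 5 months of age. The dose was 256 mg/kg/day for 5 months, then lowered to 200 mg/kg/day. Saline-vehicle groups served as controls. Behavioural testing took place at 5 (pre-dose), 7, 10 and 13 months of age.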

[4] = test system: rat primary cortical neurons; assay: Neurogenesis, BrdU/NeuN immunostaining after Aβ25-35; assay type: cell-based; conditions: p < 0.0001
Outline: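 Aβ25-35 was pre-aggregated at 37 °C for 24 h and applied to E18 rat cortical cultures on coverslips for 2 days. Medium was then replaced with BrdU labelling solution plus test compound for 4 days at 37 °C. Cells were fixed in PFA, blocked in 2% BSA, permeabilised with 0.03% Triton X-100 and treated with 2 N HCl. They were stained for BrdU (1:250), NeuN (1:300) and Hoechst. Triple-positive cells were expressed as % of untreated control; mean ± SD, N=3, one-way ANOVA with Student-Newman-Keuls.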

[5] = test system: rat primary cortical neurons; assay: Aβ25-35-induced cytotoxicity, cell survival with or without MK-801; assay type: cell-based; conditions: for cell survival rate: 10 μM Aβ25-35 for 2 days, then 1 mM for 4 days; for protective effect against Aβ25-35 in the presence vs absence of MK-801: MK-801 10 μM, SB 1 mM, LiBen 0.5 and 1 mM
[6] = test system: rat primary cortical neurons; assay: Mitochondrial respiration, Seahorse XF Cell Mito Stress Test; assay type: cell-based; conditions: 3 mM
Outline: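 Rat primary cortical neurons on XF96 plates were pretreated with test compound (3 mM) for 24 h. They were then moved to XF assay medium for 1 h at 37 °C without CO2. Oxygen consumption rate was recorded on an XF96 analyser with serial oligomycin, FCCP and rotenone/antimycin A injections. Basal respiration, ATP production, proton leak and spare capacity were derived; mean ± SD, N=3.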

[7] = test system: rat primary cortical neuronal culture; assay: Oxygen glucose deprivation; assay type: cell-based
Outline: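 For OGD, rat cortical cultures were rinsed into glucose- and pyruvate-free Neurobasal-A and held 1 h at 37 °C/5% CO2. They were then kept under 95% N2/5% CO2 (about 1.0% O2) for 4 h. Test compound was present either for the whole 53 h (0–5 mM) or only for 48 h post-OGD (0–3 mM). Viability was measured by MTT as % of the normoxic untreated control.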

[8] = Pharmacokinetics of lithium in rat plasma after single oral dose; assay type: in vivo; conditions: same molarity
Outline: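 Male Sprague-Dawley rats (240–260 g, n=6/group) were fasted overnight and given a single gavage dose in PBS. Doses were test compound 255.3 mg/kg or sodium benzoate 287.9 mg/kg plus Li2CO3 74.2 mg/kg (equimolar). Jugular blood was drawn from 0 to 24 h into heparinised tubes, and plasma was separated at 2500×g for 15 min at 4 °C. Plasma was digested overnight in 2–5% nitric acid, filtered, and lithium measured by ICP-MS; concentration-time plots were used; mean ± SD.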

APP/PS1 mice [9] = assay: Amyloid plaque number in brain, Congo red staining; assay type: in vivo, mouse; conditions: APP/PS1 mice at 16 months of age, AD/LiBen vs AD/Veh; p < 0.05
[10] = US FDA and JECFA of WHO; cited from earlier work
[11] = 24 h, compared with SB or LiCl treatment

## O=C(O)CC[N+](=O)[O-] [3-NP, 3-nitropropionic acid, reference compound]
[1]; 3-NP 2.5 mM alone
  neuronal cell death: ~50%
[2]; 3-NP 2.5 mM, 24 h, p < 0.05
  ROS level (fluorescent intensity) increase compared to control: 57.5%

## O=C([O-])c1ccccc1.[Li+] [LiBen, lithium benzoate]
[1]
  Cell Survival (%): 79.0%
[1]; LiBen 1 mM 24 h, p < 0.005 vs 3-NP alone
  viability of cultured cortical neurons exposed to 3-NP: significantly increase
[1]; LiBen 3 mM 24 h, p < 0.001 vs 3-NP alone
  viability of cultured cortical neurons exposed to 3-NP: significantly increase
[1]; LiBen 1 or 3 mM, no 3-NP
  viability of cultured cortical neurons in the absence of 3-NP: the difference was not revealed
WT mice; WT mice, chronic administration
  body weight change during the experimental period: without significant body weight change
WT mice; WT mice, chronic administration, termination time point of the experiment
  survival: at least 16 months
WT mice; within the tested dose range (256, later 200 mg/kg/day i.p.)
  toxicity of chronic use: did not display any toxicity
APP/PS1 mice [3]; APP/PS1 mice at 13 months of age
  improvement of PPI deficit: reached significant level
APP/PS1 mice [3]; APP/PS1 mice, i.p. once daily from 5 months of age, tested at 7, 10, 13 months
  prepulse inhibition (PPI): normal PPI at all time points
[2]
  ROS level compared with 3-NP-vehicle-treated group: much more significant
[4]; Aβ25-35 exposure, then 0.5 mM for 4 days
  neurogenesis (BrdU+/NeuN+ cells) vs corresponding control: significantly improve neurogenesis
[4]; No Aβ25-35 exposure, 0.5 mM for 4 days
  neurogenesis (BrdU+/NeuN+ cells) vs corresponding control: significantly improve neurogenesis
[5]
  cell survival rate: 85.1%
  protective effect against Aβ25-35 in the presence vs absence of MK-801: no differences were observed
[6]; [11]
  ATP production: more reduction
  proton leak: more reduction
[6]; 24 h pre-treatment
  spare respiratory capacity: increasing tendency
[6]; 24 h pre-treatment, did not reach the significant level
  basal oxygen consumption rate: reduced more basal oxygen consumption rate than the other treatment groups
[7]; 3 mM LiBen present for 53 hrs of the whole culture period
  OGD-induced cell death / cell viability: significantly recovered and comparable to the normoxia group
[7]; 5 mM LiBen, 53 hrs
  cell survival in normoxia group: also reduced
  neuroprotective property under OGD: vanished
[7]; LiBen 0.3 to 3 mM added for 48 hrs post-OGD, vs 0 mM group
  OGD-induced cell death: significantly alleviates OGD-induced cell death
[8]
  AUC of lithium compared with the SB + Li2CO3 mixture group: also higher
  Cmax of lithium compared with the SB + Li2CO3 mixture group: significantly higher
APP/PS1 mice [9]
  decrease in number of plaques in cortex: 21.8%
  decrease in number of plaques in hippocampus: 27.8%

## [Cl-].[Li+] [LiCl, lithium chloride, reference compound]
[1]
  Cell Survival (%): 61.5%
[2]
  ROS level compared with 3-NP-vehicle-treated group: significant decreases
[5]
  cell survival rate: 74.0%
[6]; 24 h pre-treatment
  spare respiratory capacity: less effective than LiBen

## O=C([O-])c1ccccc1.[Na+] [SB, Sodium benzoate]
[1]
  Cell Survival (%): 67.1%
[2]
  ROS level compared with 3-NP-vehicle-treated group: significant decreases
[5]
  cell survival rate: 70.7%
  protective effect against Aβ25-35 in the presence vs absence of MK-801: blocked by MK-801
[6]; 24 h pre-treatment
  spare respiratory capacity: less effective than LiBen
[10]
  acceptable daily intake level: 5 mg/kg body weight
